Measured values collected from several papers.
Each line is one published result; the experiments were not run side by side. ≈ marks a conversion by molar mass, not a printed value.
Organism: Staphylococcus epidermidis

Structure (SMILES)	effect on	technique	strain	time	quantity	value
CC(C)Oc1c(NC(=O)c2ccc(NC(=O)c3ccc(NC(=O)[C@H](CC(N)=O)NC(=O)c4ccc(NC(=O)c5ccc(C#N)cn5)cc4)cc3)c(OC(C)C)c2O)ccc(C(=O)O)c1O	microbial growth		DSM28765		MIC	≤ 0.03 µg/mL
O=[N+]([O-])c1ccc2c(N=Nc3c(O)ccc4ccccc34)c(O)cc(S(=O)(=O)O)c2c1	microbial growth	broth dilution		24 h	MIC50	250 µM (≈ 110 µg/mL)
Cc1c(NC(=O)CC2=NC(=O)CS2)c(=O)n(-c2ccccc2)n1C	microbial killing	broth dilution			MBC	1 µg/mL (≈ 2.9 µM)
CC(C)Oc1c(NC(=O)c2ccc(NC(=O)[C@H](CC(N)=O)NC(=O)c3ccc(NC(=O)c4ccc(C#N)cc4)cc3)cc2)ccc(C(=O)Nc2ccc(C(=O)O)cc2)c1O	microbial growth		DSM28765		MIC	≤ 0.03 µg/mL
O=C1NC(=S)N/C1=C\c1ccc(-c2ccc(N(c3ccccc3)c3ccccc3)cc2)c2ccccc12	microbial growth	broth dilution	ATCC12228		MIC	> 1000 µg/mL
O=C(O)c1cn(C2CC2)c2cc(N3CCNCC3)c(F)cc2c1=O	microbial growth		DSM28765		MIC	0.25 µg/mL
O=C(O)c1cn(C2CC2)c2cc(N3CCNCC3)c(F)cc2c1=O	microbial killing	broth dilution			MBC	0.5 µg/mL (≈ 1.51 µM)
O=C(O)CN1C(=O)/C(=C/c2ccc(-c3ccc(N(c4ccccc4)c4ccccc4)cc3)c3ccccc23)NC1=S	microbial growth	broth dilution	ATCC12228		MIC	> 1000 µg/mL
O=S(=O)(O)c1cc(O)c(N=Nc2ccc3ccccc3c2O)c2ccccc12	microbial growth	broth dilution		24 h	MIC50	63 µM (≈ 24.8 µg/mL)
COc1cccc(OC)c1C(=O)N[C@@H]1C(=O)N2[C@@H]1SC(C)(C)[C@@H]2C(=O)O	microbial growth	broth dilution	12228		MIC	3.13 µM
O=C(O)CN1C(=O)/C(=C/c2ccc(-c3ccc(N(c4ccccc4)c4ccccc4)cc3)c3ccccc23)SC1=S	microbial killing	broth dilution	ATCC12228		MBC	1000 µg/mL (≈ 1750 µM)
CC(C)Oc1c(NC(=O)c2ccc(NC(=O)[C@H](CC(N)=O)NC(=O)c3ccc(NC(=O)c4ccc(C#N)cn4)cc3)cc2)ccc(C(=O)Nc2ccc(C(=O)O)cc2)c1O	microbial growth		DSM28765		MIC	1 µg/mL
O=C1NC(=S)S/C1=C\c1ccc(-c2ccc(N(c3ccccc3)c3ccccc3)cc2)c2ccccc12	microbial killing	broth dilution	ATCC12228		MBC	> 1000 µg/mL
N#CC(=Cc1ccccc1O)C1=NC(=O)C(=Cc2cn(-c3ccccc3)nc2-c2ccccc2)S1	microbial killing	broth dilution			MBC	0.25 µg/mL (≈ 0.527 µM)
